The source made the active and inactive calls. The calls are words filed in the database; no cut-off is given here.
How the values were obtained:
Candida albicans [1] = assay: Antimicrobial activity against antibiotic resistant Candida albicans clinical isolate 08030809 in mouse vaginitis model assessed as decrease in colony count in lavage liquid of vagina at 20 ug administered as intravaginal instillation measured on day 11; format: functional
Candida albicans [2] = assay: Antimicrobial activity against antibiotic resistant Candida albicans clinical isolate 08030809 assessed as clone count at MIC after 10 mins by colony counting assay (reference value: 102 +/- 11 CFU); format: functional
Escherichia coli = assay: Antimicrobial activity against Escherichia coli ATCC 25922 assessed as inhibition of […] growth after 16 hrs by broth dilution method; format: functional; conditions: ATCC 25922, 16 h
How it was run: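 Broth dilution in LB broth; 100 µL of 2 × 10^5 CFU/mL bacterial suspension plus 10 µL sample (stock series in 0.9% NaCl) in 90 µL broth, 37°C for 16 h. Growth read as A600; MIC is the lowest concentration completely inhibiting growth. Mean of three independent experiments run in duplicate.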

Candida albicans [3] = assay: Antimicrobial activity against antibiotic resistant Candida albicans clinical isolate 08030809 in mouse vaginitis model assessed as decrease in colony count in lavage liquid of vagina at 50 ug administered as intravaginal instillation measured on day 16; format: functional
Candida albicans [4] = assay: Antimicrobial activity against antibiotic resistant Candida albicans clinical isolate 08030809 assessed as clone count at 5 times MIC after 10 mins by colony counting assay (reference value: 102 +/- 11 CFU); format: functional
Candida albicans [5] = assay: Antimicrobial activity against antibiotic resistant Candida albicans clinical isolate 08032815 after 16 hrs by broth dilution method; format: functional; conditions: isolate 08032815, 16 h
How it was run: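 Broth dilution MIC. Samples were serially diluted in 0.9% NaCl and mixed with Sabouraud broth and yeast suspension at 2 × 10^5 CFU/mL, then incubated 16 h at 28°C. Growth was read at 600 nm. MIC is the lowest concentration giving complete growth inhibition, reported as mean of three independent experiments.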

Candida albicans [6] = assay: Antimicrobial activity against antibiotic resistant Candida albicans clinical isolate 08030809 assessed as clone count at 5 times MIC after 24 hrs by colony counting assay (Rvb > 10^5 CFU); format: functional
[7] = Ratio of HC50 for human RBC to MIC for Candida albicans ATCC 2002
Candida albicans [8] = assay: Antimicrobial activity against antibiotic resistant Candida albicans clinical isolate 08030809 in mouse vaginitis model assessed as colony count in lavage liquid of vagina at 50 ug administered as intravaginal instillation measured on day 16; format: functional
Candida albicans [9] = assay: Antimicrobial activity against antibiotic resistant Candida albicans clinical isolate 08030809 assessed as clone count at 10 times MIC after 30 mins by colony counting assay (reference value: 156 +/- 16 CFU); format: functional
Candida albicans [10] = assay: Antimicrobial activity against antibiotic resistant Candida albicans clinical isolate 08030401 after 16 hrs by broth dilution method; format: functional; conditions: isolate 08030401, 16 h
How it was run: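 Broth microdilution in Sabouraud liquid medium. Samples are stocks in 0.9% NaCl, 10 µL added to 90 µL broth plus 100 µL of 2 × 10^5 CFU/mL yeast suspension. Incubated 16 h at 28°C, growth read by A600. MIC is the lowest concentration completely inhibiting growth; mean of three independent experiments.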

Mus musculus [11] = assay: Antiinflammatory activity in antibiotic resistant Candida albicans clinical isolate 08030809 induced mouse vaginitis model assessed as reduction in TNF-alpha secretion in vaginal tissue administered as intravaginal instillation measured on day 10 by ELISA; format: functional, organism-based; conditions: Vagina
How it was run: (§1)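 Same estradiol-primed mouse model, infected intravaginally with C. albicans 08030809 and treated by intravaginal instillation (20 µL/mouse). Vaginal canals excised on day 10 of treatment and homogenised in 0.9% NaCl. Supernatant taken after 2,000 g for 15 min. TNF-α, IL-6, IL-1β and IL-10 measured by ELISA. Mean ± SE of three independent experiments; unpaired t-test versus vehicle.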

Candida albicans [12] = assay: Antimicrobial activity against antibiotic resistant Candida albicans clinical isolate 08030809 compound treated in double distilled water measured after 36 hrs by disc diffusion method; format: functional; conditions: isolate 08030809, 36 h
How it was run: (§2)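 Salt-tolerance test: peptide at 2 mg/mL was prepared in sterile ddH2O, in 150 mM NaCl, or in PBS (150 mM NaCl, 2.7 mM KCl, 1.5 mM KH2PO4, 8 mM K2HPO4, pH 7.2). Anti-C. albicans activity was then assessed by inhibition zone on Sabouraud medium with 0.7% agar.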

Candida albicans [13] = assay: Antimicrobial activity against antibiotic resistant Candida albicans clinical isolate 08030809 in mouse vaginitis model assessed as decrease in colony count in lavage liquid of vagina at 50 ug administered as intravaginal instillation measured on day 6; format: functional
Mus musculus [14] = assay: Antiinflammatory activity in antibiotic resistant Candida albicans clinical isolate 08030809 induced mouse vaginitis model assessed as reduction in IL-6 secretion in vaginal tissue administered as intravaginal instillation measured on day 10 by ELISA; format: functional, organism-based; conditions: Vagina; how it was run: as §1
Mus musculus [15] = assay: Antiinflammatory activity in antibiotic resistant Candida albicans clinical isolate 08030809 induced mouse vaginitis model assessed as reduction in IL-10 secretion in vaginal tissue at 20 ug administered as intravaginal instillation measured on day 10 by ELISA; format: functional, Vagina; how it was run: as §1
Candida albicans [16] = assay: Effect on cell membrane integrity in antibiotic resistant Candida albicans clinical isolate 08030809 at MIC measured every 2 mins upto 20 mins by SYTOX green nucleic acid staining-based fluorescence assay; format: functional, organism-based
How it was run: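 Exponential-phase C. albicans 08030809 was washed and resuspended at 10^6 CFU/mL in 10 mM PBS pH 7.4. Cells were loaded with 0.1 µM (final) SYTOX Green for 15 min at 37°C with shaking, then test samples were added. Fluorescence (ex 488/em 530 nm) was recorded every 2 min as RFU. Mean ± SE of five independent experiments.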

Candida albicans [17] = assay: Antimicrobial activity against antibiotic resistant Candida albicans clinical isolate 08032815 compound treated in PBS solution measured after 36 hrs by disc diffusion method; format: functional; conditions: isolate 08032815, 36 h; how it was run: as §2
Candida albicans [18] = assay: Antimicrobial activity against antibiotic resistant Candida albicans clinical isolate 08030809 assessed as clone count at MIC after 30 mins by colony counting assay (reference value: 156 +/- 16 CFU); format: functional
Mus musculus [19] = assay: Antiinflammatory activity in antibiotic resistant Candida albicans clinical isolate 08030809 induced mouse vaginitis model assessed as microabscess number in vaginal tissue at 20 ug administered as intravaginal instillation measured after 16 days by hematoxylin-eosin staining based microscopic method (reference value: 61); format: functional, Vagina
How it was run: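 Mice given weekly subcutaneous estradiol valerate (0.5 mg in 0.1 mL vegetable oil) 72 h before infection. Infected intravaginally with 20 µL of 10^7 CFU/mL C. albicans 08030809. Intravaginal instillation of 20 µL daily for 16 days. Vaginal canals excised after lavage, formalin-fixed, paraffin-embedded, HE-stained. Microabscesses counted per high-power field over 6 fields per section, three independent experiments.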

Candida albicans [20] = assay: Antimicrobial activity against antibiotic resistant Candida albicans clinical isolate 08030809 assessed as clone count at 10 times MIC after 3 hrs by colony counting assay (reference value: 3687 +/- 543 CFU); format: functional
Candida albicans [21] = assay: Antimicrobial activity against antibiotic resistant Candida albicans clinical isolate 08030809 assessed as clone count at 10 times MIC after 24 hrs by colony counting assay (Rvb > 10^5 CFU); format: functional

H-VKRWKKWRWKWKKWV-NH2
inhibition (INH) (Candida albicans [1]): 37%
Activity (Candida albicans [2]): 15 CFU
MIC (Escherichia coli): 9.38 µg/mL
inhibition (INH) (Candida albicans [3]): 83%
Activity (Candida albicans [4]): 9 CFU
MIC (Candida albicans [5]): 2.79 µg/mL
Activity (Candida albicans [6]): 0 CFU
Ratio [7]: 542
Activity (Candida albicans [8]): 2.9 ×10³ CFU/ml
Activity (Candida albicans [9]): 0 CFU
MIC (Candida albicans [10]): 4.69 µg/mL
Activity (Mus musculus [11]): Dose-dependent effect
MIC (Candida albicans [12]): 1.4 µg/mL
inhibition (INH) (Candida albicans [13]): 48%
Activity (Mus musculus [14]): Dose-dependent effect
inhibition (INH) (Mus musculus [15]): 39%
Activity (Candida albicans [16]): Active
MIC (Candida albicans [17]): 2.79 µg/mL
Activity (Candida albicans [18]): 0 CFU
Activity (Mus musculus [19]): <3
Activity (Candida albicans [20]): 0 CFU
Activity (Candida albicans [21]): 0 CFU

Source: ChEMBL document CHEMBL3779860, “A Designed Tryptophan- and Lysine/Arginine-Rich Antimicrobial Peptide with Therapeutic Potential for Clinical Antibiotic-Resistant Candida albicans Vaginitis” (J Med Chem, 2016)
